High-throughput results: PubChem BioAssay, several laboratories
CHT PAM – CHT positive allosteric modulators, primary screen, cell-based, membrane potential dye, choline EC20; hit rate 0.49% among 310,000; High affinity choline transporter 1 (Homo sapiens), Q9GZV3; B-score at 10 µM; CHT-expressing cells; hits give high values; LV-AA mutant CHT in HEK293 cells;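 active = initial fluorescence not abnormally high and integrated response B-score, plate-corrected, over 3 SD above library mean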
COUP-TFII inh – NR2F2 transcriptional activity inhibitors, primary screen, cell-based, luciferase reporter, HEK293T, luminescence | COUP transcription factor 2 (Homo sapiens), P24468 | HEK293T NGFI-A luciferase reporter | inhibition, % at 8.6 µM | hit rate 0.7% among 370,000 | AID 686940, 2013;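 active = inhibition above a per-plate cutoff, mean inhibition of test wells between control levels plus 3 SD, cut at about 38% in these data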;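 note: cells cotransfected with COUP-TFII expression vector driving the NGFI-A reporter; 0% = median of COUP-TF2 test wells and 100% = reporter-only cells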
NR2E3 ag-1 – inhibitors of NR2E3-RetCOR corepressor binding, primary screen, NR2E3 agonist project, biochemical, TR-FRET, GST-NR2E3, biotin-RetCOR | Photoreceptor-specific nuclear receptor (Homo sapiens), Q9Y5X4 | 1536-well | inhibition of corepressor binding, % at 4.78 µM | hit rate 0.12% among 320,000;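 active = percent inhibition above the cutoff of mean plus 3 SD of all tested compounds, set per screening campaign, cut at about 20% in these data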;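 note: 0% = DMSO wells and 100% = biotin wells as full block of FRET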
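Assay system: NR2E3–RetCOR corepressor complex. Quantity: 1.35 nM GST-NR2E3. Buffer or medium: pH 7.5 Tris-based buffer. Reagent: biotinylated RetCOR corepressor at 7 nM final. Schedule: 5 h at 4 °C. Detection: TR-FRET, emission read at 617 and 671 nm. Replicates: one well per compound, singlicate testing.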
NR2E3 ag-2 – NR2E3 agonists in two-hybrid cells, primary screen, cell-based, luminescence, CHO-S, Gal4-NCOR/VP16-NR2E3; Photoreceptor-specific nuclear receptor (Homo sapiens), Q9Y5X4; hit rate 0.35% among 360,000; inhibition of corepressor binding, % at 3.98 µM; luciferase;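 active = inhibition above the mean of all tested compounds plus 3 SD, cut at about 70% in these data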;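 note: 0% = DMSO with NR2E3 transfected cells and 100% = cells lacking NR2E3 construct; higher means lower luciferase signal from less NR2E3 corepressor binding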
GalR3 antag – GalR3 antagonists in HEK293 cells, primary screen, cell-based, fluorescence readout | hit rate 0.44% among 360,000 | inhibition, % at 3 µM | HEK293 GalR3-CNG cAMP membrane potential fluorescence; galR3 body fused to GalR1 C-terminus | Galanin receptor type 3 (Homo sapiens), O60755 | AID 651719, 2012;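 active = inhibition above the screen-wide average plus 3 SD, cut at about 13% in these data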;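 note: forskolin and galanin both at EC90 stimulate the cells; cAMP rise reported by CNG channel membrane potential dye signal; 0% = forskolin plus galanin with DMSO and 100% = forskolin alone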
Target sequence (O60755 1-299 limits assumed): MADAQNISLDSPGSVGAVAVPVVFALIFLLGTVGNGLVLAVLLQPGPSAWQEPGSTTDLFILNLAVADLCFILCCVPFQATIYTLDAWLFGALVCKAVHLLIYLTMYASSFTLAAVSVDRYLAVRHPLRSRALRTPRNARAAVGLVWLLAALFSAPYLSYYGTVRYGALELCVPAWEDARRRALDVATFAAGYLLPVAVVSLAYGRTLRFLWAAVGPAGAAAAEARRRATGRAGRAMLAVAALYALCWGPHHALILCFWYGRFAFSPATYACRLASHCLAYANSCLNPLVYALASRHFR
CHT block – inhibitors of human choline transporter CHT; High affinity choline transporter 1 (Homo sapiens), Q9GZV3; hit rate 0.86% among 310,000; CHT-expressing cells, membrane potential dye, choline response; hits give low values; B-score at 10 µM;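 active = B-score over 3 SD under the library average, and starting fluorescence ratio not unusually high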;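 note: choline stimulus applied at its EC90 after an EC20 pre-addition; B-score computed on integrated fluorescence ratio after choline addition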
Gal4-VP16 ctr – Gal4-VP16 luciferase reporter inhibitors, counter-screen for COUP-TFII antagonist project, cell-based, luminescence, HEK293; shares compounds with COUP-TFII inh; hit rate 25% among 2,500; inhibition, % at 8.5 µM; in the data active = inhibition above about 13%
NR2F2 inh conf – NR2F2 transcriptional activity inhibitors, confirmation, cell-based, luciferase reporter, HEK293, triplicate. AID 687008, 2013. shares compounds with COUP-TFII inh. inhibition, % at 8.5 µM. HEK293 NGFI-A luciferase reporter, luminescence. hit rate 45% among 2,500;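 active = mean inhibition over three repeats above a set limit taken from the earlier primary screen, cut at about 38% in these data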;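 note: 100% = cells given the luciferase reporter alone without the COUP-TF2 vector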
* marks the source's active call; other numbers are inactive results; i = inactive; / = no result given. An excerpt weighted towards active compounds, which were near 2.3% of everything screened.

SMILES	CHT PAM	COUP-TFII inh	NR2E3 ag-1	NR2E3 ag-2	GalR3 antag	CHT block	Gal4-VP16 ctr	NR2F2 inh conf
CCCCN=C[C@]12CCC(O)CC1(O)CCC1[C@@H]2CC[C@]2(C)[C@H](C3C=CC(=O)O3)CCC12O (some centres not stated)	i	62.6*	0.9	-24.0	8.4	i	38.7*	68.7*
COc1ccc(CN2Cc3cnnn3-c3ccccc3C2C#N)cc1 (configuration not stated)	/	59.0*	/	21.2	-5.5	/	26.3*	13.2
COc1ccc(NC(=O)N2CCC3(CC2)OCCO3)cc1OC	i	21.1	-0.8	11.4	-9.7	i	/	/
CC(C)(C)c1cc(O)ccc1O	/	-27.4	/	/	1.0	/	/	/
c1ccc(-c2cc(-c3ccccc3)[n+](-c3ccccc3)c(-c3ccccc3)c2)cc1	i	72.7*	4.0	-8.6	-8.3	i	15.2*	45.0*
Cc1cc(O)c2c(c1)C(=O)[C@@]13C(=C2O)C(=O)[C@H]2C(O)[C@@H]1[C@H]1C(O)[C@@H]3C(=O)C3=C(O)c4c(O)cc(C)cc4C(=O)[C@@]312 (some centres not stated)	/	40.7*	/	/	/	/	6.0	28.2
CCN1CCN(c2ncnc3ccc(Br)cc23)CC1	i	42.0*	0.0	-32.8	-7.7	i	11.0	23.2
O=[N+]([O-])c1cc(Cl)c(O)c(-[n+]2c(-c3ccccc3)cc(-c3ccccc3)cc2-c2ccccc2)c1	i	13.3	1.9	6.9	-10.3	i	/	/
CC[C@@H]1C[C@H]2CC[C@H](O2)[C@H](C)C(=O)O[C@@H](C)C[C@@H]2CC[C@@H](O2)[C@@H](C)C(=O)O[C@H](C)C[C@H]2CC[C@H](O2)[C@H](C)C(=O)O[C@@H](C)C[C@@H]2CC[C@@H](O2)[C@@H](C)C(=O)O1	/	85.2*	/	/	-1.4	/	24.3*	71.5*
C[C@]12CC[C@H]3[C@@H](CC[C@]4(O)C[C@@H](O)CC[C@]34C=O)[C@@]1(O)CC[C@@H]2C1=CC(=O)OC1	i	77.6*	0.1	0.2	15.0*	i	32.9*	67.2*
Cc1cc(N2CCNC[C@H]2C)ccc1N1CCN[C@@H](C)C1	/	4.3	/	/	-6.5	/	/	/
N=C1c2ccccc2CN1NC(=O)c1ccccc1	i	-12.5	-2.2	-1.5	-3.2	i	/	/
CC(=O)OC1CC(OC2C(O)CC(OC3C(O)CC(OC4CCC5(C)C(CCC6C5CCC5(C)C(C7=CC(=O)OC7)C(O)CC65O)C4)OC3C)OC2C)OC(C)C1OC1OC(CO)C(O)C(O)C1O (configuration not stated)	/	73.9*	/	12.7	34.2*	/	35.6*	65.3*
COC(=O)[C@@H]1[C@@H](C(=O)OC)C2(c3ccccc3-c3ccccc32)N(c2ccc(Cl)cc2)N1C#N	i	47.0*	0.4	33.7	12.1	i	49.7*	46.8*
O=C(O)c1cc(S(=O)(=O)N2CC3CC(C2)c2cccc(=O)n2C3)ccc1F (configuration not stated)	/	9.2	/	/	-4.0	/	/	/
Cc1ccc(-c2cc(-c3ccccc3)cc(-c3ccccc3)[n+]2-c2ccccc2)cc1	i	76.2*	2.0	15.4	-7.6	i	30.6*	88.6*
